Measured values taken from ChEMBL document CHEMBL4837208, “1,2,4-Triazolo[1,5-a]pyrimidines: Efficient one-step synthesis and functionalization as influenza polymerase PA-PB1 interaction disruptors” (Eur J Med Chem, 2021).

Columns and labels:
[1] = molecular target: PA/PB1 (Influenza A virus (A/Puerto Rico/8/1934(H1N1)), UniProt P03431+P03433); assay: Inhibition of Influenza A virus 6 His-tagged PA (239 to 716 residues) expressed in Escherichia coli BL21 pLysS/GST-tagged PB1 (1 to 25 residues) expressed in Escherichia coli protein-protein interaction using 3.3',5,5' tetramethyl benzidine as substrate by ELISA
Outline: (§1)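 Wells coated with 400 ng 6His-PA(239–716), E. coli BL21(DE3)pLysS-expressed, for 3 h at 37 °C, then blocked with 2% BSA/PBS for 1 h. Then 200 ng GST-PB1(1–25), or GST alone as control, added with compound at various concentrations, overnight at room temperature. Bound PB1 detected with HRP-anti-GST antibody (1:4000 in PBS/2% FBS). IC50 is the concentration halving PA–PB1 binding. At least three independent experiments in duplicate.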

Influenza A virus [2] = assay: Antiviral activity against Influenza A virus A/PR/8/34(H1N1) infected in MDCK cells assessed as inhibition of plaque formation for 48 hrs by plaque reduction assay; assay type: functional, organism-based; conditions: A/Puerto Rico/8/1934(H1N1)
Outline: (§2)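 MDCK monolayers (5 × 10⁵ cells/well, seeded 24 h earlier) washed with serum-free DMEM. Infected with A/PR/8/34 at 40 PFU/well for 1 h at 37 °C, in DMEM with TPCK-trypsin and 0.14% BSA, with compound or DMSO present. Overlay of the same medium plus 1.2% Avicel and compound. At 48 h, fixed with 4% formaldehyde and stained with 0.1% toluidine blue. Plaques counted against DMSO control set at 100%. At least three independent experiments in duplicate.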

[3] = Cytotoxicity against MDCK cells assessed as reduction in cell viability incubated for 48 hrs by MTT assay; assay type: cell-based, Canis lupus familiaris; conditions: dog
Outline: (§3)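 MDCK cells (2 × 10⁴/well) grown 24 h, then given serial compound dilutions or DMSO in DMEM with 10% FBS for 48 h at 37 °C. MTT (5 mg/mL in PBS) added for 4 h. Lysed overnight with 10% SDS/0.01 N HCl, then OD read at 620 nm. CC50 is the concentration reducing viability by 50%. At least three independent experiments in duplicate.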

[4] = molecular target: PA/PB1 (Influenza A virus (A/Puerto Rico/8/1934(H1N1)), UniProt P03431+P03433); assay: Inhibition of Influenza A virus PA-PB1 protein-protein interaction by ELISA; assay type: protein assay; outline: as §1
Influenza A virus [5] = assay: Antiviral activity against Influenza A virus A/PR/8/34(H1N1) infected in MDCK cells assessed as inhibition of viral replication by plaque reduction assay; assay type: functional, organism-based; conditions: A/Puerto Rico/8/1934(H1N1); outline: as §2
[6] = Cytotoxicity against MDCK cells assessed as reduction in cell viability by MTT assay; assay type: cell-based, Canis lupus familiaris; conditions: dog; outline: as §3
SARS-CoV-2 = assay: microbe, parasite or virus in culture; assay type: functional, organism-based, Vero E6; conditions: Severe acute respiratory syndrome coronavirus 2, Vero C1008
[7] = molecular target: RNA-directed RNA polymerase (Influenza A virus (strain A/Puerto Rico/8/1934 H1N1), UniProt P03428+P03431+P03433); assay: Inhibition of RdRP activity in Influenza A virus A/PR/8/34(H1N1) infected in HEK293T cells incubated for 24 hrs by minireplicon based dual luciferase assay; assay type: cell-based, Influenza A virus (A/Puerto Rico/8/1934(H1N1))
Outline: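 HEK293T cells (2 × 10⁵/well) plated overnight. Calcium-phosphate transfected with PB1, PB2, PA and NP plasmids (100 ng each), pPolI-Flu-ffLuc reporter (50 ng) and pRL-SV40 (50 ng), with compound or DMSO. Medium replaced at 5 h with compound-containing DMEM. Dual luciferase read at 24 h post-transfection. Firefly normalised to Renilla, with DMSO set at 100% polymerase activity.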

[8] = Cytotoxicity against African green monkey Vero E6 cells assessed as reduction in cell viability incubated for 1 to 2 hrs by MTS assay; assay type: cell-based, Vero C1008; conditions: chlorocebus sabaeus, time 1-2 hrs
Outline: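 Vero E6 cell viability measured by the colorimetric formazan-based MTS assay. Means of duplicate experiments.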

SMILES: O=C(Nc1nc2nc(-c3ccccc3)cc(O)n2n1)c1ccccc1
- IC50 [1]: 21 µM
- EC50 (Influenza A virus [2]): > 100 µM
- CC50 at 48 h [3]: > 250 µM

SMILES: O=C(Nc1nc2nccc(-c3ccccc3)n2n1)c1ccccc1
- IC50 [1]: > 200 µM
- EC50 (Influenza A virus [2]): > 100 µM
- CC50 at 48 h [3]: > 250 µM

SMILES: COc1ccc(C(=O)Nc2nc3n(n2)C(c2ccccc2)C=C(C)N3)cc1 (configuration not stated)
- IC50 [4]: 171 µM
- EC50 (Influenza A virus [5]): > 100 µM
- CC50 [6]: 240 µM

SMILES: COc1ccc(C(=O)Nc2nc3nc(-c4ccccc4)cc(C)n3n2)cc1
- EC50 (Influenza A virus [2]): > 100 µM
- CC50 at 48 h [3]: > 250 µM
- EC50 (SARS-CoV-2): > 100 µM

SMILES: CCCOc1ccc(C(=O)Nc2nc3nc(-c4ccccc4)cc(C)n3n2)cc1
- EC50 (Influenza A virus [2]): > 100 µM
- CC50 at 48 h [3]: 247 µM
- EC50 (SARS-CoV-2): 65.3 µM

SMILES: O=C(Nc1nc2nc(-c3ccccc3)ccn2n1)c1ccccc1
- IC50 [1]: 165 µM
- EC50 (Influenza A virus [2]): > 100 µM
- CC50 at 48 h [3]: > 250 µM

SMILES: Cc1cc(-c2ccccc2)nc2nc(NC(=O)c3ccccc3F)nn12
- EC50 (Influenza A virus [2]): > 100 µM
- CC50 at 48 h [3]: > 250 µM
- EC50 (SARS-CoV-2): 30.6 µM

SMILES: Cc1cc(-c2ccccc2)nc2nc(C(=O)Nc3ccccc3C(=O)O)nn12
- IC50 [1]: 32 µM
- EC50 (Influenza A virus [2]): > 100 µM
- CC50 at 48 h [3]: > 250 µM

SMILES: COC(=O)c1ccccc1NC(=O)c1nc2nc(C)cc(-c3ccccc3)n2n1
- IC50 [1]: 26.5 µM
- EC50 (Influenza A virus [2]): > 80 µM
- CC50 at 48 h [3]: > 250 µM

SMILES: Cc1cc(-c2ccccc2)nc2nc(NC(=O)c3ccc(N)cc3)nn12
- EC50 (Influenza A virus [2]): > 100 µM
- CC50 at 48 h [3]: > 250 µM
- EC50 (SARS-CoV-2): 44 µM

SMILES: NC(=O)c1ccccc1NC(=O)c1nc2ncc(-c3ccccc3)cn2n1
- IC50 [1]: > 200 µM
- EC50 (Influenza A virus [2]): > 100 µM
- CC50 at 48 h [3]: > 250 µM

SMILES: Cc1cc(-c2ccccc2)nc2nc(NC(=O)c3ccc([N+](=O)[O-])cc3)nn12
- EC50 (Influenza A virus [2]): > 100 µM
- CC50 at 48 h [3]: > 250 µM
- EC50 (SARS-CoV-2): > 100 µM

SMILES: Cc1cc(-c2ccccc2)n2nc(C(=O)Nc3ccccc3C(=O)O)nc2n1
- IC50 [1]: 116 µM
- EC50 (Influenza A virus [2]): > 100 µM
- CC50 at 48 h [3]: > 250 µM

SMILES: Cc1cc(-c2ccccc2)nc2nc(NC(=O)c3ccc(O)c(O)c3)nn12
- EC50 (Influenza A virus [2]): > 100 µM
- CC50 at 48 h [3]: 112 µM
- EC50 (SARS-CoV-2): > 100 µM

SMILES: NC(=O)c1c(NC(=O)c2nc3nccc(-c4ccccc4)n3n2)sc2c1CCCCC2
- IC50 [1]: 22 µM
- EC50 (Influenza A virus [2]): > 60 µM
- CC50 at 48 h [3]: > 200 µM

SMILES: NC(=O)c1c(NC(=O)c2nc3ncc(-c4ccccc4)cn3n2)sc2c1CCCCC2
- IC50 [1]: 35 µM
- EC50 (Influenza A virus [2]): > 80 µM
- CC50 at 48 h [3]: 100 µM

SMILES: O=C(Nc1nc2ncc(-c3ccccc3)cn2n1)c1ccccc1
- IC50 [1]: > 200 µM
- EC50 (Influenza A virus [2]): > 100 µM
- CC50 at 48 h [3]: > 250 µM

SMILES: NC(=O)c1ccccc1NC(=O)c1nc2nccc(-c3ccccc3)n2n1
- IC50 [1]: 21 µM
- EC50 (Influenza A virus [2]): > 100 µM
- CC50 at 48 h [3]: > 250 µM

SMILES: Cc1cc(-c2ccccc2)n2nc(-c3nc4ccccc4c(=O)o3)nc2n1
- IC50 [1]: 19.5 µM
- EC50 (Influenza A virus [2]): 16 µM
- CC50 at 48 h [3]: > 250 µM
- EC50 [7]: 21 µM

SMILES: Cc1cc(-c2ccccc2)nc2nc(-c3nc4ccccc4c(=O)o3)nn12
- IC50 [1]: 123 µM
- EC50 (Influenza A virus [2]): > 100 µM
- CC50 at 48 h [3]: > 200 µM

SMILES: COC(=O)c1ccccc1NC(=O)c1nc2nc(-c3ccccc3)cc(C)n2n1
- IC50 [1]: 22.3 µM
- EC50 (Influenza A virus [2]): > 100 µM
- CC50 at 48 h [3]: > 250 µM

SMILES: Cc1cc(-c2ccccc2)nc2nc(C(=O)Nc3ccccc3F)nn12
- EC50 (Influenza A virus [2]): 83.8 µM
- CC50 at 48 h [3]: > 250 µM
- EC50 (SARS-CoV-2): 34.5 µM
- CC50 [8]: > 100 µM

SMILES: N#C[C@@]1(c2ccc3c(N)ncnn23)O[C@H](CO)[C@@H](O)[C@H]1O [GS-441524]
- EC50 (SARS-CoV-2): 0.89 µM

SMILES: NC(=O)c1ncn([C@@H]2O[C@H](CO)[C@@H](O)[C@H]2O)n1 [RIBAVIRIN]
- EC50 (Influenza A virus [2]): 10 µM
- CC50 at 48 h [3]: > 250 µM
- EC50 [7]: 16 µM
